Values after ≈ are worked out from the molar mass of the structure shown.

What all share (format): functional
Experiment [1] concerns Escherichia coli. As to the kind of experiment: Minimum concentration of compound needed to produce linear DNA at an intensity relative to oxolinic acid at 10 ug/mL was measured on Escherichia coli for gyrase-drug induced cleavage. In a few lines:
(§1)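 DNA gyrase from E. coli H560 cells. Endpoint is the minimum drug concentration (µg/mL) that converts closed circular DNA to linear DNA, through denaturation of the drug–gyrase–DNA complex, at an intensity relative to oxolinic acid at 10 µg/mL. Linear DNA is resolved by gel electrophoresis and stained with ethidium bromide. Runs in duplicate or triplicate; error of one serial dilution.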

Experiment [2] concerns Enterobacter cloacae. Nature of the experiment: Minimum inhibitory concentration (MIC) of compound was measured on Enterobacter cloacae HA 2646(gram negative organism). The method in brief: (§2)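 MICs (µg/mL) by standard microdilution (microtitration), with the enantiomers tested side by side with racemate across the organism panel. Aqueous stocks made up in 0.1 N NaOH or KOH. Performed in duplicate or triplicate; error of one serial dilution.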

Experiment [3] relates to Enterococcus faecalis. Nature of the experiment: Minimum inhibitory concentration (MIC) of compound was measured on Streptococcus faecalis MGH-2(gram positive organism). In a few lines: as §2
The test system of experiment [4] is Staphylococcus aureus. Nature of the experiment: Minimum inhibitory concentration (MIC) of compound was measured on Staphylococcus aureus H228 (gram positive organism). The method in brief: as §2
Experiment [5] relates to Staphylococcus aureus. Nature of the experiment: Minimum inhibitory concentration (MIC) of compound was measured on Staphylococcus aureus UC-76(gram positive organism). In a few lines:
as §2

The test system of experiment [6] is Pseudomonas aeruginosa. Nature of the experiment: Minimum inhibitory concentration (MIC) of compound was measured on Pseudomonas aeruginosa UI-18(gram negative organism). In a few lines: as §2
Experiment [7] deals with Streptococcus pneumoniae. Nature of the experiment: Minimum inhibitory concentration (MIC) of compound was measured on Streptococcus pneumoniae SV-1(gram positive organism). In a few lines:
as §2

Experiment [8] deals with Escherichia coli. As to the kind of experiment: Minimum inhibitory concentration (MIC) of compound was measured on Escherichia coli Vogel(gram negative organism). In a few lines: as §2
Experiment [9] concerns Escherichia coli. As to the kind of experiment: Minimum inhibitory concentration (MIC) of compound was measured on Escherichia coli H560 (gram negative organism). In a few lines: as §2
In experiment [10] the test system is Providencia rettgeri. Nature of the experiment: Minimum inhibitory concentration (MIC) of compound was measured on Providencia rettgeri H1771 (gram negative organism). In a few lines:
as §2

Experiment [11] concerns Escherichia coli. Nature of the experiment: Dose required to protect 50% of mice from lethal infection was measured on Escherichia coli vogel (subcutaneously). Conditions: sc, read-out: PD50. In a few lines: (§3)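 Female CD-1 mice (18-22 g) were challenged intraperitoneally with about 100 median lethal doses of E. coli in 5% hog gastric mucin. Single doses were given at challenge in a twofold rising series, subcutaneously as an aqueous solution or orally by gavage in 5% gum acacia. Groups of 8 mice per dose were used. PD50 was estimated from survival by log probit, with experiments run in duplicate.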

Experiment [12] relates to Streptococcus pneumoniae. Nature of the experiment: Dose required to protect 50% of mice from lethal infection was measured on Streptococcus pneumoniae SV-1(peroral administration). Conditions: po, read-out: PD50. In a few lines: (§4)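 Female CD-1 mice (18-22 g) received an intraperitoneal challenge of about 100 median lethal doses of S. pneumoniae in tryptic soy broth. A single dose was given at challenge in a twofold rising series, subcutaneously in aqueous solution or by oral gavage in 5% gum acacia. Survival of 8 mice per dose gave PD50 by log probit, with experiments run in duplicate.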

Experiment [13] concerns Streptococcus pyogenes. As to the kind of experiment: Minimum inhibitory concentration (MIC) of compound was measured on Streptococcus pyogenes C203 (gram positive organism). In a few lines:
as §2

The test system of experiment [14] is Streptococcus pneumoniae. Nature of the experiment: Dose required to protect 50% of mice from lethal infection was measured on Streptococcus pneumoniae SV-1 (subcutaneously). The note with it: sc, read-out: PD50. The method in brief: as §4
For experiment [15], the system named is Klebsiella pneumoniae. Nature of the experiment: Minimum inhibitory concentration (MIC) of compound was measured on Klebsiella pneumoniae MGH-2(gram negative organism). The method in brief: as §2
The subject of experiment [16] is Streptococcus pyogenes. Nature of the experiment: Dose required to protect 50% of mice from lethal infection was measured on Streptococcus pyogenes C203 (s.c.). The note with it: sc, read-out: PD50. In a few lines:
(§5)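 The lethal systemic infection in female CD-1 mice (18-22 g) was an intraperitoneal challenge of about 100 median lethal doses. Compound was given once at challenge in twofold rising doses, subcutaneously as an aqueous solution or orally by gavage in 5% gum acacia. PD50 was estimated by log probit from survival of groups of 8 mice, with experiments run in duplicate.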

The subject of experiment [17] is Escherichia coli. As to the kind of experiment: Dose required to protect 50% of mice from lethal infection was measured on Escherichia coli vogel(peroral administration). The note with it: po, read-out: PD50. In a few lines: as §3
In experiment [18] the test system is Streptococcus pyogenes. As to the kind of experiment: Dose required to protect 50% of mice from lethal infection was measured on Streptococcus pyogenes C203 (p.o. administration). Conditions: po, read-out: PD50. In a few lines: as §5
The subject of experiment [19] is Escherichia coli. Nature of the experiment: Concentration of compound needed to produce linear DNA at an intensity relative to oxolinic acid at 10 ug/mL was measured on Escherichia coli for gyrase-drug induced cleavage,. The method in brief: as §1

In experiment [1], `CCn1cc(C(=O)O)c(=O)c2cc(F)c(N3CCNCC3)cc21` [NORFLOXACIN] showed a Concentration of 1 µg/mL. Besides, the MIC in experiment [2] was determined as 0.1 µg/mL (≈ 0.313 µM); in experiment [3] it was 1.6 µg/mL (≈ 5.01 µM); in [4], 0.8 µg/mL (≈ 2.51 µM); in experiment [5] it was 0.05 µg/mL (≈ 0.157 µM); in experiment [6], 0.2 µg/mL (≈ 0.626 µM); in [7], 1.6 µg/mL (≈ 5.01 µM). Also, the MIC in experiment [8] is 0.025 µg/mL (≈ 0.0783 µM); in experiment [9], 0.1 µg/mL (≈ 0.313 µM); in [10], 0.025 µg/mL (≈ 0.0783 µM); in [13], 0.8 µg/mL (≈ 2.51 µM); in experiment [15], 0.05 µg/mL (≈ 0.157 µM). For the same compound, the ED50 in experiment [11] was 0.7 mg/kg; in experiment [12], 150 mg/kg; in experiment [14] it was above 100 mg/kg; in experiment [16], 45 mg/kg; in experiment [17] it was 1 mg/kg; in [18] it was above 100 mg/kg. In [19], the IC50 was found to be 5.5 µg/mL (≈ 17.2 µM).

(Values after ChEMBL document CHEMBL1123601, “Enantiomers of 1-ethyl-7-[3-[(ethylamino)methyl]-1-pyrrolidinyl]-6,8-difluoro-1,4- dihydro-4-oxo-3-quinoline-carboxylic acid: preparation and biological activity” (J Med Chem, 1987).)
